Holding throughout (format): functional
In assay [1] the test system is Mus musculus. Description: Antiepileptic activity in po dosed KM mouse assessed as protection against maximal electroshock-induced seizures administered 30 mins prior to electrical stimulation. In outline:
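Male KM mice (20 ± 2 g) were given compound orally, with a vehicle control group. Screening used 100 mg/kg, and dose–response series used 25, 50, 75, 100 and 150 mg/kg. The read-out was the percentage of mice protected from MES-induced seizures. ED50 and 95% confidence intervals were derived by Hill-equation fitting.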

Assay [2] relates to Mus musculus. Description: Antiepileptic activity in po dosed KM mouse assessed as protection against maximal electroshock-induced seizures administered 1 hr prior to electrical stimulation. Put shortly: (§1)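 Male KM mice, 20 ± 2 g, dosed orally; vehicle-treated group as control. Read-out is protection rate against maximal electroshock-induced seizures. Graded doses of 25, 50, 75, 100 and 150 mg/kg were used. ED50 and 95% confidence interval were fitted to the Hill equation.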

For assay [3], the system named is Mus musculus. Description: Antiepileptic activity in KM mouse assessed as protection against maximal electroshock-induced seizures at 100 mg/kg, po administered 1 hr prior to electrical stimulation. In outline:
as §1

The test system of assay [4] is Mus musculus. Briefly: Antiepileptic activity in KM mouse assessed as protection against maximal electroshock-induced seizures at 50 mg/kg, po administered 1 hr prior to electrical stimulation. In outline: as §1
The subject of assay [5] is Mus musculus. Briefly: Antiepileptic activity in KM mouse assessed as protection against maximal electroshock-induced seizures at 150 mg/kg, po administered 1 hr prior to electrical stimulation. Put shortly: as §1
Assay [6] relates to Mus musculus. Description: Antiepileptic activity in KM mouse assessed as protection against maximal electroshock-induced seizures at 25 mg/kg, po administered 1 hr prior to electrical stimulation. Put shortly: as §1
For assay [7], the system named is Mus musculus. Briefly: Antiepileptic activity in KM mouse assessed as protection against maximal electroshock-induced seizures at 75 mg/kg, po administered 1 hr prior to electrical stimulation. Put shortly:
as §1

Regarding `CCOC(=O)Nc1ccc(NCc2ccc(F)cc2)cc1N` [EZOGABINE], the ED50 with Mus musculus [1] was 15 mg/kg.
With `CO[C@H]1C[C@H](O[C@H]2[C@@H](OC)C[C@H](O[C@H]3CC[C@@]4(C)C(=CC[C@]5(O)[C@@H]4C[C@@H](OC(=O)/C=C(\C)C(C)C)[C@@]4(C)[C@]5(O)CC[C@@]4(O)C(C)=O)C3)O[C@@H]2C)O[C@@H](C)[C@H]1O[C@H]1C[C@H](OC)[C@H](O[C@H]2O[C@@H](CO)[C@H](O)[C@@H](O)[C@@H]2O)[C@@H](C)O1`, in the assay with Mus musculus [2], the ED50 is > 200 mg/kg.
With `CO[C@H]1C[C@@H](O[C@H]2[C@H](C)O[C@H](O[C@H]3[C@@H](C)O[C@H](O[C@H]4[C@@H](OC)C[C@H](O[C@@H]5CC[C@]6(C)C(=CCC(=O)[C@H]6C[C@H](OC(=O)/C=C/c6ccccc6)[C@]6(C)C(=O)CC[C@]6(O)[C@@H](C)OC(C)=O)C5)O[C@@H]4C)C[C@H]3OC)C[C@H]2OC)O[C@H](C)[C@H]1O`, the ED50 in the assay with Mus musculus [2] was > 200 mg/kg.
In the case of `CO[C@H]1C[C@@H](O[C@H]2[C@H](C)O[C@H](O[C@H]3[C@@H](C)O[C@H](O[C@H]4[C@@H](OC)C[C@H](O[C@@H]5CC[C@]6(C)C(=CC[C@@]7(O)[C@H]6C[C@H](OC(C)=O)[C@]6(C)[C@@]7(O)CC[C@]6(O)C(C)=O)C5)O[C@@H]4C)C[C@H]3OC)C[C@H]2OC)O[C@H](C)[C@H]1O`, the ED50 with Mus musculus [2] was > 200 mg/kg.
For `CO[C@H]1C[C@@H](O[C@H]2[C@H](C)O[C@H](O[C@H]3[C@@H](C)O[C@H](O[C@H]4[C@@H](OC)C[C@H](O[C@@H]5CC[C@]6(C)C(=CC[C@@]7(O)[C@H]6C[C@H](OC(=O)/C=C/c6ccccc6)[C@]6(C)[C@@]7(O)CC[C@]6(O)C(C)=O)C5)O[C@@H]4C)C[C@H]3OC)C[C@H]2OC)O[C@H](C)[C@H]1O`, the inhibition in vivo at 100 mg/kg with Mus musculus [3] was 70%. Besides, in the assay with Mus musculus [2], the 50% effective dose (ED50) is 72.3 mg/kg.
As to `CO[C@H]1C[C@H](O[C@H]2CC[C@@]3(C)C(=CC[C@]4(O)[C@@H]3C[C@@H](OC(=O)/C=C(\C)C(C)C)[C@@]3(C)[C@]4(O)CC[C@@]3(O)C(C)=O)C2)O[C@H](C)[C@H]1O[C@@H]1C[C@@H](OC)[C@@H](O[C@H]2C[C@H](OC)[C@H](O[C@@H]3C[C@H](OC)[C@H](O[C@H]4O[C@@H](CO)[C@H](O)[C@@H](O)[C@@H]4O)[C@@H](C)O3)[C@@H](C)O2)[C@@H](C)O1`, in the assay with Mus musculus [2], the ED50 is > 200 mg/kg.
With `CO[C@H]1C[C@H](O[C@@H]2[C@H](C)O[C@@H](O[C@H]3[C@@H](OC)C[C@H](O[C@H]4CC[C@@]5(C)C(=CC[C@]6(O)[C@@H]5C[C@@H](OC(=O)/C=C/c5ccccc5)[C@@]5(C)[C@]6(O)CC[C@@]5(O)C(C)=O)C4)O[C@@H]3C)C[C@@H]2OC)O[C@H](C)[C@H]1O`, in the assay with Mus musculus [3], the inhibition in vivo at 100 mg/kg amounted to 60%. Further, the ED50 with Mus musculus [2] is 95.3 mg/kg.
`CC[C@@H](C)C(=O)O[C@@H](C)[C@]1(O)CC[C@@]2(O)[C@]1(C)[C@H](OC(=O)/C=C/c1ccccc1)C[C@@H]1[C@@]3(C)CC[C@H](O[C@@H]4C[C@@H](OC)[C@@H](O[C@H]5C[C@H](OC)[C@H](O[C@H]6C[C@H](OC)[C@H](O[C@H]7C[C@@H](OC)[C@@H](O)[C@H](C)O7)[C@@H](C)O6)[C@H](C)O5)[C@H](C)O4)CC3=CC[C@]12O`: the inhibition in vivo at 50 mg/kg in the assay with Mus musculus [4] stood at 50%. In the assay with Mus musculus [3], the inhibition in vivo at 100 mg/kg came out at 90%. Also, the inhibition in vivo at 150 mg/kg with Mus musculus [5] amounted to 100%. In addition, the ED50 in the assay on Mus musculus [2] was 48.5 mg/kg. Moreover, the inhibition in vivo at 25 mg/kg in the assay on Mus musculus [6] came to 20%. Besides, in the assay on Mus musculus [7], the inhibition in vivo at 75 mg/kg was determined as 70%.
With `CO[C@H]1C[C@@H](O[C@H]2[C@H](C)O[C@H](O[C@H]3[C@@H](C)O[C@H](O[C@H]4[C@@H](OC)C[C@H](O[C@@H]5CC[C@]6(C)C(=CC[C@@]7(O)[C@H]6C[C@H](OC(=O)/C=C(\C)C(C)C)[C@]6(C)[C@@]7(O)CC[C@]6(O)C(C)=O)C5)O[C@@H]4C)C[C@H]3OC)C[C@H]2OC)O[C@H](C)[C@H]1O`, in the assay with Mus musculus [3], the inhibition in vivo at 100 mg/kg amounted to 40%. Moreover, the ED50 with Mus musculus [2] turned out to be 124 mg/kg.
Take `CO[C@H]1C[C@@H](O[C@H]2[C@H](C)O[C@H](O[C@H]3[C@@H](C)O[C@H](O[C@H]4[C@@H](OC)C[C@H](O[C@@H]5CC[C@]6(C)C(=CC[C@@]7(O)[C@H]6C[C@H](O)[C@]6(C)[C@@]7(O)CC[C@]6(O)C(C)=O)C5)O[C@@H]4C)C[C@H]3OC)C[C@H]2OC)O[C@H](C)[C@H]1O`: the ED50 in the assay on Mus musculus [2] was > 200 mg/kg.
Consider `CO[C@H]1C[C@H](O[C@H]2[C@H](C)O[C@H](O[C@H]3CC[C@@]4(C)C(=CC[C@]5(O)[C@@H]4C[C@@H](OC(=O)/C=C/c4ccccc4)[C@@]4(C)[C@]5(O)CC[C@@]4(O)[C@H](C)OC(=O)c4cccnc4)C3)C[C@H]2OC)O[C@@H](C)[C@H]1O[C@H]1C[C@H](OC)[C@H](O[C@H]2C[C@@H](OC)[C@@H](O)[C@H](C)O2)[C@@H](C)O1`, for which the inhibition in vivo at 100 mg/kg in the assay with Mus musculus [3] was 55.5%. Also, in the assay with Mus musculus [2], the ED50 came out at 88.1 mg/kg.
